UPR CHOP act: activators of apoptotic arm of unfolded protein response (CHOP); AID 449763; CHO-CHOP luciferase reporter, UPR activation, luminescence; percent of tunicamycin response over DMSO baseline; activation, % at 10 µM; 0.34% of 330,000 active;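 active means at 10 µM dose, activation of 40% or more, normalized to positive control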
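System: CHO-CHOP luciferase reporter cell line; amount: 500 cells/well; buffer or medium: F12 medium containing 10% fetal bovine serum; incubation: 6 h compound exposure at 37 °C after overnight seeding; measured by: luciferase luminescence after 10 min with Steady-Glo reagent; evaluation: % reporter activation, DMSO baseline versus tunicamycin full activation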
hiPSC survival: enhancers of human iPSC single-cell survival; hiPSC single-cell survival, ATPlite luminescence; 100% = ROCK inhibitor wells, 0% = DMSO; AID 602274; 0.044% of 360,000 active; survival enhancement, % at 20 µM; in the data active means survival enhancement above about 18%;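 further: cells exposed to compounds for 16 hours before the ATP read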
Cardio protect: myocardial damage modulation in H9c2 cells; H9c2 cardiomyocytes, H2O2 injury protection, ATPLite, 2 h; protection from H2O2 cell death, % at 20 µM; 0.63% of 360,000 active;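 active means compounds giving at least 50% protection of heart cells from peroxide-induced death in the single-dose screen, raw or plate-pattern-corrected value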
XBP1 UPR activ: activators of adaptive arm of unfolded protein response (XBP1) | CHO-XBP1 luciferase reporter, IRE1-XBP1 UPR activation, luminescence; percent of tunicamycin response, DMSO as zero | 0.33% of 330,000 active | activation, % at 20 µM;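 active means versus positive control, 20 µM dose yields 30% or more activation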
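assay system = CHO-XBP1 luciferase reporter cells | amount = 1000 cells/well | buffer or medium = F12 plus 10% FBS | compound dosing = single point, 20 µM final compound, 1% DMSO | incubation = 16-18 h cell attachment at 37 °C, then 6 h compound exposure | detection = Steady-Glo luminescence read | controls = tunicamycin 10 µg/mL and vehicle-only wells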
CHOP inh: blocks CHOP induction under ER stress | CHO-K1 CHOP-promoter luciferase, tunicamycin-induced, 15-18 h | inhibition, % at 10 µM | 3.8% of 220,000 active | AID 2732;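 active means compounds that reduced the stress-induced luciferase reporter signal by more than about 70% of percent inhibition, limit read from the data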
Hits are given with their value; – = inactive; · = no result shown. The full list was thinned out, with hits kept by preference.

SMILES	UPR CHOP act	hiPSC survival	Cardio protect	XBP1 UPR activ	CHOP inh
CC1Cc2ccccc2N1C(=O)CSc1nc2c(c(=O)n(C)c(=O)n2C)n1Cc1ccc(F)cc1 (stereo not given)	–	–	50.4	–	·
CSC12CCCN(CCC(C(C)(C)C)C1)C2=O (stereo not given)	·	–	·	·	·
COC(=O)c1sccc1NC(=S)N1CC(C)CC(C)C1 (stereo not given)	·	–	–	·	93
CC(=O)c1cccc(N=c2scc(-c3ccc(S(=O)(=O)N4CCOCC4)cc3)n2CCO)c1	–	–	–	–	–
COc1cccc(NC(=O)CN(C)C(C)C(=O)NC(=O)NC2CCCCC2)c1 (stereo not given)	–	–	–	–	·
CCn1c(SCC(=O)Nc2ccc3c(c2)oc2ccccc23)nnc1-c1ccc(N)cc1	–	–	–	–	95.1
CCOC(=O)c1ccc(NC(=O)Nc2ccc3c4c(cccc24)C(=O)N3CC)cc1	–	–	–	–	83
COc1ccc2c(c1)Cc1c-2cc(Br)c(N)c1Br	·	–	–	·	·
Cc1cccc(-c2noc(CSc3ccccc3)n2)c1	–	–	–	–	70
Cc1ccc(CN2CC(C(=O)Nc3ncccc3C)CC2=O)cc1 (stereo not given)	–	–	–	–	·
CC(=O)N1CCN(c2ccc(NC(=O)c3ccc([N+](=O)[O-])o3)cc2Cl)CC1	73	–	–	–	·
COc1ccc(S(=O)(=O)N2CCCCC2)cc1NC(=O)C1CC1(Cl)Cl (stereo not given)	·	–	–	·	·
COc1ccc(CNC(=O)c2c(C)oc3c2C(=O)c2ccccc2C3=O)cc1	–	–	–	–	–
CCc1ccc(O)c(N=Cc2cccc(C)c2O)c1	–	–	60	–	76
CCOC(=O)/C=C/C(=O)OCC(=O)Nc1ccc(Cl)cn1	–	–	–	–	–
O=C(Oc1ccc2cc(Br)ccc2c1)N1CCCCCC1	–	·	·	–	85
CC(=O)C(Sc1nc(NC(C)(C)C)nc(N(C)C)n1)C(C)=O	–	–	–	–	73
COc1cc(SC)ccc1C(=O)Nc1ccc(Cl)cn1	–	–	–	–	86
CCCCNC(=O)CSc1nc2ccccc2n1S(=O)(=O)c1ccc(Br)cc1	–	–	–	–	–
COc1ccc(N2CC(O)=C(c3nc(-c4ccc(Br)cc4)cs3)C2=N)cc1	–	–	–	58.0	–
Cc1cc2nc(NC(=O)C3(C)CCCN(C(C)C)C3)[nH]c2cc1C (stereo not given)	·	–	–	·	·
Cc1cccc(C)c1OCCCCc1c(C)n[nH]c1C	–	–	–	–	86.1
CCOc1ccc(-c2nc(N)ncc2Oc2ccc(OC)cc2)c(O)c1	–	–	–	–	–
C[C@@H]1COC(=O)[C@H](NC(=O)OCC2c3ccccc3-c3ccccc32)C/C=C\C[C@@H](CC(=O)N(CCO)Cc2ccccc2)C(=O)N1	–	–	–	–	·
CCCCn1c(NC(=O)c2ccccc2Cl)c(C#N)c2nc3ccccc3nc21	–	–	–	–	–
SMILES	UPR CHOP act	hiPSC survival	Cardio protect	XBP1 UPR activ	CHOP inh
O=C(Nc1ccn(CCCNCC2CCCO2)c(=O)n1)OCc1ccccc1 (stereo not given)	·	–	–	·	·
O=C(/C=C/c1cccc([N+](=O)[O-])c1)Nc1cccc(NC(=O)c2cccs2)c1	–	–	81	–	–
O=C(CC1NC(=O)NC1=O)Nc1ccc(Cl)cc1 (stereo not given)	–	–	–	–	75
C=CCSc1n[nH]c2nc3c(c(=O)n12)C1(CCCC1)Cc1ccccc1-3	–	–	–	–	70.6
Cc1nc(SCC(=O)Nc2ccccc2C(F)(F)F)c(C#N)c(C)c1CC(=O)c1ccc(Br)cc1	–	·	·	33.4	88.0
NC(=O)N/N=C/c1c(O)ccc2oc3c(c12)CCCC3	–	–	–	–	–
O=C(Nn1nnnc1Nc1ccccc1)C12CC3CC(CC(C3)C1)C2	–	–	–	–	94
Cc1ccc(-c2nnn(CC(=O)N(c3cccc(F)c3)C(C(=O)NC(C)(C)C)c3ccco3)n2)o1 (stereo not given)	–	–	–	–	94.9
O=C(CN1C(=O)/C(=C\c2cccc(Cl)c2)Oc2ccccc21)N1CCN(c2ccccn2)CC1	–	·	·	–	100
Cc1nc2c(cnn2-c2ccccc2Cl)c(=O)n1-c1ccc(N2CCC(C)CC2)cc1	–	–	–	–	76.8
CCc1nc(N2CCCCC2)c2oc3ccccc3c2n1	–	–	–	–	89.1
COC(=O)c1ccccc1NC(=O)/C=C/c1cc(OC)c(OC)c(OC)c1	–	–	56.6	–	–
COc1cccc(-c2nnc3sc(C4CCCCC4)nn23)c1	–	–	–	–	73.7
CCc1nc2ccc(C(=O)N3CCN(C(=O)c4ccco4)CC3)cn2c1N(CC)Cc1cccc(Br)c1	·	–	–	·	·
CC1Cc2ccccc2N1C(=O)c1cc2c(=O)n3ccccc3nc2n1C (stereo not given)	–	–	66.1	–	–
COc1ccc(OC)c(NC(=O)C2(C)CCN2C(=O)Cc2ccc(Cl)cc2Cl)c1 (stereo not given)	·	–	–	·	·
COC(=O)c1ccc2c(=O)[nH]c(COC(=O)c3[nH]c(C)c(C(C)=O)c3C)nc2c1	–	–	72	–	·
Cc1ccccc1OCC(O)Cn1c2ccccc2c2ccccc21 (stereo not given)	–	–	–	–	90
CCSc1cnn(-c2ccccc2)c(=O)c1SCC	–	–	–	–	–
COCc1ccc(CN2CCC(n3nccc3NC(=O)c3ccc4c(c3)OCO4)CC2)o1	·	–	–	·	·
COc1ccc(OCC(=O)N/N=C/c2cccc3cccnc23)cc1	–	–	68	–	·
CC(C)(c1ccccc1)c1ccc(OCCn2cnc3ccccc3c2=O)cc1	–	–	–	–	77
CC(=O)O[C@H]1[C@@H](O)[C@H](O)[C@H](Oc2c(O)c(C)c3c4c2[C@@H](C)CC[C@@H]4[C@@H](C)C[C@@H]3C=C(C)C)O[C@H]1C	·	–	–	·	·
C=CCn1c(SCC(=O)NC2CCCC2)nc2scc(-c3ccco3)c2c1=O	–	–	–	–	–
Cc1ccc2nc(-c3sc4nc(C)cc(C)c4c3N)[nH]c2c1	–	–	–	–	91
SMILES	UPR CHOP act	hiPSC survival	Cardio protect	XBP1 UPR activ	CHOP inh
CC(=O)Nc1cccc(NC(=O)CSc2nc(C)c(C)c(C)c2C#N)c1	–	–	–	–	–
COc1cc(C)ccc1S(=O)(=O)NC(=O)C1(C)CCN1C(=O)c1ccc(C2CCCCC2)cc1 (stereo not given)	·	–	–	·	·
CC(C)(C)S(=O)N1Cc2cc(C(=O)NCC(F)(F)F)nc(-c3cccc(-c4cccc(F)c4)c3)c2[C@@H]1CCO (stereo not given in full)	·	–	–	·	·
CCCn1c(C2CC(=O)N(c3ccc(C)cc3)C2)nc2ccccc21 (stereo not given)	–	–	–	–	–
O=S(=O)(CCNCc1ccco1)NC1CCCCC1	·	–	–	·	·
COc1ccc(-c2nc(N)nc(C)c2Oc2ccccc2Br)c(O)c1	–	–	–	–	95.4
COc1ccc(-c2cnc3c(NC(C)=O)cc(-c4ccccc4OC)cn23)cc1OC	·	–	–	·	·
